TAAR1 agonist: human TAAR1 agonism. Q96RJ0. CHO RD-HGA16 TAAR1, Fluo-8 calcium fluorescence; vehicle wells 0%, saturating PEA agonist 100%. activation, % at 3 µM. 360,000 tested, 0.99% active. AID 624467;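 active = activation above the mean activation of all test compounds in the run plus 3 SD, cut at about 38% in these data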
Target sequence (Q96RJ0 whole entry, looked up): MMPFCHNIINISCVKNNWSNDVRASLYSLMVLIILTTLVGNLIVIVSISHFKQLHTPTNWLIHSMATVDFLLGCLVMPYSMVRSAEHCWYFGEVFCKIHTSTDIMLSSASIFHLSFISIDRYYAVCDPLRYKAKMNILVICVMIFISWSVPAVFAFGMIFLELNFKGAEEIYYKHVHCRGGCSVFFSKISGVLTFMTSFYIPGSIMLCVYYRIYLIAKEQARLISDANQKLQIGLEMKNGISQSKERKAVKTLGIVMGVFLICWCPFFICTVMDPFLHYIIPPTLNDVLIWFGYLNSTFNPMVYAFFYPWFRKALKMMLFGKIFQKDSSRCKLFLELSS
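test system = CHO RD-HGA16 cells carrying human TAAR1 plus Gα16 | schedule = 17-24 h seeding, 75 min 37 °C dye, 30 min RT | compound dosing = 3 µM single concentration | control set = DMSO and PEA EC100 | replicates = n 1 | signal = Fluo-8 fluorescence, 5 s baseline then 140 s kinetic read | measure = percent activation vs PEA EC100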
OXTR potentiator: potentiators of human oxytocin receptor | AID 2445 | 320,000 tested, 0.061% active | activation, % at 3 µM | CHO-OTR cells, Fluo-8 calcium fluorescence, potentiator mode; 0% = oxytocin EC15, 100% = EC100;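 active = activation above that plate's cutoff, the mean activation of tested compounds plus 3 SD, cut at about 6.6% in these data, passing the limit was not always enough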
Target sequence (P30559 whole entry, looked up): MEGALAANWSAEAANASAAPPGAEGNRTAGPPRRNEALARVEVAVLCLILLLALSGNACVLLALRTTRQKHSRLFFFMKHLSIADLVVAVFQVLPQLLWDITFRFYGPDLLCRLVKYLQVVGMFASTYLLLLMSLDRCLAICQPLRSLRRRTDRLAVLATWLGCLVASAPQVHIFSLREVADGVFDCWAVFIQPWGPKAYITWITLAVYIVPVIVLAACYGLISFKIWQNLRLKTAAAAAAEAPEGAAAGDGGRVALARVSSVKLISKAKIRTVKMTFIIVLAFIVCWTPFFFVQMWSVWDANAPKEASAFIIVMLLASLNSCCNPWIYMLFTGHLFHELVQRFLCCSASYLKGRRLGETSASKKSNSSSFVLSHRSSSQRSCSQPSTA
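Replication – single well per compound, singlicate · Assay system – CHO cell line stably expressing human OTR · Timing – 6 min pre-incubation, 100 s read · Measure – normalized max/min fluorescence ratio, % activation · Doses – 3.0 µM, one dose · Detection – Fluo-8 calcium dye fluorescence · Probe or stimulus – oxytocin near EC15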
V1R ag counter: counter-screen for oxytocin receptor agonists: human V1a receptor agonists | P37288 | CHO-V1R cells, Fluo-8 calcium fluorescence, agonist mode; 0% DMSO, 100% 3 nM vasopressin | activation, % at 3 µM | 320,000 tested, 0.25% active | AID 2797;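 active = activation above the mean activation of all tested compounds plus 3 SD, per screening run, cut at about 20% in these data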;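 note: signal is peak over basal fluorescence ratio across a 100 second FLIPR read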
TAAR1 antag: antagonists of human TAAR1. CHO RD-HGA16 TAAR1, Fluo-8 calcium fluorescence, antagonist. inhibition, % at 3 µM. 360,000 tested, 1.5% active;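 active = inhibition above a per-plate cutoff, the mean inhibition of test compounds on that plate plus 3 SD, cut at about 49% in these data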
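test system = CHO RD-HGA16 cells bearing hTAAR1 | replication = singlicate | controls = DMSO-only wells and EC80 β-PEA-stimulated wells | reagent = EC80 β-phenethylamine stimulus | read-out basis = percent inhibition of PEA-evoked calcium signal, max/basal emission ratio | schedule = seeding 17-24 h prior, 75-min 37 °C, 30-min RT dye loading | signal = kinetic Fluo-8 calcium fluorescence measurement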
OXTR ag: agonists of human oxytocin receptor; activation, % at 3 µM; P30559; AID 2435; CHO-OTR cells, Fluo-8 calcium fluorescence; normalized: DMSO 0%, oxytocin 100%; 320,000 tested, 0.32% active;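 active = activation above the mean of all tested compounds plus 3 SD, cutoff set per screening run, cut at about 20% in these data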;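 note: peak over basal fluorescence ratio from a 100 s FLIPR kinetic read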
TAAR1 ag confirm: confirmation of human TAAR1 agonists; AID 651783; activation, % at 3 µM; shares compounds with TAAR1 agonist; 2,400 tested, 82% active; CHO RD-HGA16 TAAR1, Fluo-8 calcium fluorescence; scaled: DMSO 0%, maximal phenethylamine 100%;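 active = activation above a cutoff set at the run's mean compound activation plus 3 SD, cut at about 39% in these data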
Ga16 ag counter: counter-screen for TAAR1 agonists: nonselective agonists in parental cells | activation, % at 3 µM | shares compounds with TAAR1 agonist | 2,400 tested, 50% active | CHO-Ga16 parental, Fluo-8 calcium fluorescence; normalized to maximal ATP response, DMSO zero;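 active = activation above the run cutoff, the mean activation over all tested wells plus 3 SD, cut at about 12% in these data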
TAAR1 desensitize: TAAR1 response desensitization, agonist counter-screen; AID 651951; 2,400 tested, 46% active; inhibition, % at 3 µM; shares compounds with TAAR1 agonist; CHO RD-HGA16 hTAAR1, Fluo-8 calcium, beta-PEA response inhibition;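 active = inhibition above the run cutoff, the mean inhibition of all test compounds plus 3 SD, cut at about 49% in these data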;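 note: beta-PEA stimulus applied at its EC80; loss of beta-PEA calcium signal after compound pretreatment read as receptor desensitization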
Ga16 nonsel ant: nonselective Ga16 antagonist in TAAR1 agonist counter-screen; 2,400 tested, 39% active; shares compounds with TAAR1 agonist; CHO-Ga16 ATP-induced calcium, Fluo-8 fluorescence; inhibition, % at 3 µM;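 active = inhibition above the plate's mean compound inhibition plus 3 SD, computed per plate, cut at about 22% in these data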
A number is an active result; 0 = inactive; - = no result given. This is a sample that favours compounds with a hit; in the whole collection about 2.3% have one here.

SMILES	TAAR1 agonist	OXTR potentiator	V1R ag counter	TAAR1 antag	OXTR ag	TAAR1 ag confirm	Ga16 ag counter	TAAR1 desensitize	Ga16 nonsel ant
Cn1c(=O)c2[nH]c(Nc3ccccc3)nc2n(C)c1=O	74	0	0	0	0	71	0	61	0
O=C(COC(=O)c1cc(Br)ccc1O)Nc1ccc2c(c1)OCO2	75	0	0	70	0	44	36	0	40
Cc1ccc(C)c(NC(=O)Nn2cnnc2)c1	0	0	0	0	0	-	-	-	-
Cc1cc(C)c(C(=O)OCC(=O)NC(=O)c2ccccc2)c(C)c1	58	0	0	70	0	0	0	0	34
CCOC(=O)N1CCC(N2CCN(S(=O)(=O)c3ccc([N+](=O)[O-])cc3)CC2)CC1	0	0	0	0	0	-	-	-	-
CCOc1ccc(CCNC(=O)CN2C(=O)c3cccnc3Oc3ccc(C)cc32)cc1OCC	0	0	0	0	0	-	-	-	-
COc1ccccc1-c1cnc(C(O)c2ccc(Cl)cc2)[nH]1 (configuration not stated)	0	-	-	0	-	-	-	-	-
CC(CNS(=O)(=O)c1ccccc1)(c1ccccc1)N1CCCCC1 (configuration not stated)	0	0	0	0	0	-	-	-	-
CC(C)(C)OC(=O)C[C@H]1C/C=C\C[C@@H](CC(=O)N[C@@H](CO)Cc2ccccc2)C(=O)NC[C@@H](c2ccccc2)OC1=O	0	0	0	0	0	-	-	-	-
Fc1cccc(Cc2c(-c3cccc(Cl)c3)nc3c(Cl)cc(C(F)(F)F)cn23)c1	0	-	-	0	-	-	-	-	-
O=C(O)c1cccc(NC(=S)NC(=O)c2ccc3ccccc3c2)c1	72.8	0	0	0	0	0	30.8	0	0
COc1cccc(-c2cc(C(=O)Nc3cnn(Cc4ccccc4C)c3)no2)c1	0	0	0	0	0	-	-	-	-
O=C(O)c1ccc(NC(=S)NC(=O)c2ccc3ccccc3c2)cc1	47.1	0	0	0	0	39.6	31.9	0	26.2
Cc1ccc(C(=O)Nc2cccc(C(F)(F)F)c2)cc1Nc1cnccn1	0	0	0	0	0	-	-	-	-
COc1cccc(CNC(=O)CCC2CCCN(c3cc(C)nc(N)n3)C2)c1 (configuration not stated)	0	0	0	0	0	-	-	-	-
COc1ccc(-c2cc(C3CCN(Cc4ccc([N+](=O)[O-])cc4)CC3)[nH]n2)cc1	48	0	0	0	0	40	18	0	0
COc1cccc(C(=O)N[C@H](C(=O)N2CCC[C@H]2C(=O)NCCc2ccccc2Cl)c2ccccc2)c1	56.3	-	-	52.2	-	91.3	0	83.9	0
Cc1c(Cl)cccc1Nc1nc(NCCO)c2ccccc2n1	49	0	0	0	0	83	0	84	0
CCN(CC)CCCNC(=O)c1cc(-c2ccccc2)c(N2CCCCC2)s1	53	0	0	0	0	55	34	0	0
CC(O)CNc1nc2sc3c(c2c(=O)n1CCc1ccccc1)CCCCC3 (configuration not stated)	0	0	0	0	0	-	-	-	-
N#C/C(=C\c1ccc(N2CCOCC2)o1)C(=O)Nc1ccc(O)cc1	58	0	29	0	20	0	19	0	28
Cn1nc(CC(=O)NC2CCCCCCCCCCC2)c2ccccc2c1=O	0	0	0	0	0	-	-	-	-
CCC(C)[C@H](NC(=O)N1CCCCCC1)C(=O)OC (some centres not stated)	0	0	0	0	0	-	-	-	-
COc1ccc(NC(=O)/C(C#N)=C\c2ccc(N3CCOCC3)o2)cc1	135	0	117	76	70	49	60	65	62
COC(=O)Cc1c([C@H](C)[C@@H](OC)c2ccccc2Br)nnn1Cc1ccccc1	0	-	-	0	-	-	-	-	-
SMILES	TAAR1 agonist	OXTR potentiator	V1R ag counter	TAAR1 antag	OXTR ag	TAAR1 ag confirm	Ga16 ag counter	TAAR1 desensitize	Ga16 nonsel ant
O=C(Nn1c(O)c(C=C2N=c3ccccc3=N2)sc1=S)c1ccc(Cl)cc1	0	0	0	0	0	-	-	-	-
Cc1nc(N)c2c(Cc3cccc4ccccc34)nn(C(C)(C)C)c2n1	47	0	0	0	0	41	0	0	0
Cc1cc(/C=C(\C#N)C(=O)Nc2ccc(F)cc2)c(C)n1-c1ccc(N2CCOCC2)c([N+](=O)[O-])c1	69	0	0	0	0	0	0	0	28
C=CCSc1nnc(CCc2ccccc2)n1N	0	-	-	0	-	-	-	-	-
CCc1cc(C(=O)Cc2cnn(-c3ccccc3)c2)c(O)cc1O	49	0	0	63	0	50	48	80	52
CCN1CCN(CCNC(=O)c2ccc(/C=C3/Sc4ccccc4N(Cc4ccccc4C)C3=O)cc2)CC1	60	-	-	0	-	72	46	65	56
COc1cc(/C=C2/SC(=S)N(Cc3ccccc3)C2=O)cc(Cl)c1O	103	0	65	89	70	182	198	101	100
COC(=O)[C@H](CC(C)C)NC(=O)N1CCC(C)CC1	0	0	0	0	0	-	-	-	-
O=C(CCS(=O)(=O)c1ccc2c(c1)NC(=O)CO2)NCc1ccccc1	0	0	0	0	0	-	-	-	-
CN1CCN(C(c2ccc(C(F)(F)F)cc2)c2cc(Cl)c3cccnc3c2O)CC1 (configuration not stated)	119	0	0	0	0	129	106	81	44
O=C(CNC(=O)N1CC(=O)Nc2ccccc21)Nc1nccs1	0	0	0	0	0	-	-	-	-
Nc1nc(SCC(=O)NCCc2ccccc2)[nH]c(=O)c1-c1ccccc1	62	0	0	0	0	53	0	0	0
COc1ccc(N(C)S(=O)(=O)c2cccc(C(=O)Nc3ccc4c(c3)OCCO4)c2)cc1	0	0	0	0	0	-	-	-	-
COCc1[nH]nc2c1C(c1ccc(F)cc1)N(c1ccccc1)C2=O (configuration not stated)	0	-	-	0	-	-	-	-	-
CN(c1ccccc1)c1nc(-n2ccnc2)nc(-n2ccnc2)n1	0	0	0	0	0	-	-	-	-
CCCN1C(=O)c2[nH]nc(-c3ccccc3)c2C1c1ccc(F)cc1 (configuration not stated)	0	-	-	0	-	-	-	-	-
COc1ccc(C(=O)Nc2ccc(S(=O)(=O)N3CCOCC3)cc2)cc1	0	0	0	0	0	-	-	-	-
Cc1noc(NS(=O)(=O)c2ccc(NC(=O)c3ccccc3NS(=O)(=O)c3ccc(F)c(F)c3)cc2)c1C	0	-	-	0	-	-	-	-	-
COc1cccc(C(=O)N[C@H](C(=O)N2CCC[C@H]2C(=O)NCCc2ccccc2Cl)C(C)C)c1	71.2	-	-	77.6	-	85.1	0	94.6	0
C=CCNC(=O)CSc1n[nH]c(-c2cc(Cl)ccc2OC)n1	0	0	0	0	0	-	-	-	-
CCNC(=O)C1CCCN(C(=O)c2cc(C)oc2C)CC1 (configuration not stated)	0	-	-	0	-	-	-	-	-
Cc1cccc(/C=N\Nc2cn[nH]c(=O)c2Cl)c1	53	0	0	70	0	88	0	72	0

Bioassay records deposited in PubChem by The Scripps Research Institute Molecular Screening Center.
